Ki data for seven compounds are collected here from ChEMBL document CHEMBL1146597, “Synthesis, in vitro affinity, and efficacy of a bis 8-ethynyl-4H-imidazo[1,5a]- [1,4]benzodiazepine analogue, the first bivalent alpha5 subtype selective BzR/GABA(A) antagonist” (J Med Chem, 2003).

For assay [1], the target named is GABA A receptor alpha-4/beta-3/gamma-2 (Homo sapiens, UniProt P18507+P28472+P48169). The assay is described as follows: In vitro binding affinity for human GABA-A receptor alpha-4-beta-3-gamma-2 subunits expressed in L(tk-) cell membranes. The essentials:
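Radioligand displacement on Ltk cell membranes expressing human α4β3γ2 receptors, with 8 nM [3H]Ro15-4513 as radioligand. Ki is the mean of two determinations that differed by less than 10%.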

Assay [2] is described as follows: In vitro binding affinity for human GABA-A receptor alpha-3-beta-3-gamma-2 subunits expressed in L(tk-) cell membranes. The method, boiled down:
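Radioligand displacement on Ltk cell membranes expressing human α3β3γ2 receptors, with 1.8 nM [3H]Ro15-1788 as radioligand. Ki is the mean of two determinations that differed by less than 10%.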

Assay [3] concerns the target T1, GABA-A receptor; alpha-1/beta-3/gamma-2 (Homo sapiens, UniProt P14867+P18507+P28472).
T1 sequence (P14867 whole entry): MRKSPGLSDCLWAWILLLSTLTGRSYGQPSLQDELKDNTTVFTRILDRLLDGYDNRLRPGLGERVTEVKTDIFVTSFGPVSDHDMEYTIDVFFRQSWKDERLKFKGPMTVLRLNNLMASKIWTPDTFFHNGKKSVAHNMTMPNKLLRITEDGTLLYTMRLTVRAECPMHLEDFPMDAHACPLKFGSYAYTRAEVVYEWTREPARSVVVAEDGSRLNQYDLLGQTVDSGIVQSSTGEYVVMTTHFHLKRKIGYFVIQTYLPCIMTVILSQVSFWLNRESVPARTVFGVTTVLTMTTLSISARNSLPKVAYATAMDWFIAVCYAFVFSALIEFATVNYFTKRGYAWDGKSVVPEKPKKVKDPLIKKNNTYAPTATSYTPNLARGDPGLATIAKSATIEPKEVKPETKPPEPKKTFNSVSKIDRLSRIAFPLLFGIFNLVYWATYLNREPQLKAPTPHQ
T1 sequence (P18507 whole entry): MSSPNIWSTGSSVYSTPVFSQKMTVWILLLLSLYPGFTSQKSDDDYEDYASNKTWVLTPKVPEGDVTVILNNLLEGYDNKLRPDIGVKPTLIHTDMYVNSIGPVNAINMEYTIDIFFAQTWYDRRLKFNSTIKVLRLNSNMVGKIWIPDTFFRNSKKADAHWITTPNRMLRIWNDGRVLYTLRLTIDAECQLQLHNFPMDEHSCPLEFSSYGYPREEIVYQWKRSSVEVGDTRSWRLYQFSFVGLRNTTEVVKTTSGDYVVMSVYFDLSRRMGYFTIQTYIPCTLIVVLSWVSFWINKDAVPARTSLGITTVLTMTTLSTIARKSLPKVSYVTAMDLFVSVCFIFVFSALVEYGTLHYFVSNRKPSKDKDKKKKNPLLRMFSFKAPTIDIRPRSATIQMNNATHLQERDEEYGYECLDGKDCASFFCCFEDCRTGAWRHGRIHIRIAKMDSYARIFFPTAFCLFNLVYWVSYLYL
T1 sequence (P28472 whole entry): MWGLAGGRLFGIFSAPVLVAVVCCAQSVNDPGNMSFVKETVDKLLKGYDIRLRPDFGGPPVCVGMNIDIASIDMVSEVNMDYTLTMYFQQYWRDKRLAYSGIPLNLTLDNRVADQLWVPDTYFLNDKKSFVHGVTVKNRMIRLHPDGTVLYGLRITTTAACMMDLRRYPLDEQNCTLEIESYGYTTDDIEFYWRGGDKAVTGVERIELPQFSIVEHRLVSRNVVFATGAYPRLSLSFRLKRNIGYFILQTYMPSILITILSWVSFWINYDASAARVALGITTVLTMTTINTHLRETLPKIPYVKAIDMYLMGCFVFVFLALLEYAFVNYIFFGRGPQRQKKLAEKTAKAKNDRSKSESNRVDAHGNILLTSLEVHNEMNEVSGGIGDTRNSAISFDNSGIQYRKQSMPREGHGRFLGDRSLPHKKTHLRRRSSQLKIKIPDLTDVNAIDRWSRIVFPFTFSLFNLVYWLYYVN
The assay is described as follows: In vitro binding affinity for human GABA-A receptor alpha-1-beta-3-gamma-2 subunits expressed in L(tk-) cell membranes. The essentials: (§1)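 Radioligand displacement on membranes of […] cells expressing human αβ3γ2 receptors, using 1.8 nM [³H]Ro15-1788. Ki taken as the mean of two determinations that differed by less than 10%.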

Assay [4] addresses GABA-A receptor; alpha-6/beta-3/gamma-2 (Homo sapiens, UniProt P18507+P28472+Q16445). The assay is described as follows: In vitro binding affinity for human GABA-A receptor alpha-6-beta-3-gamma-2 subunits expressed in L(tk-) cell membranes.
For assay [5], the target named is T2, GABA-A receptor; alpha-5/beta-3/gamma-2 (Homo sapiens, UniProt P18507+P28472+P31644).
T2 sequence (P18507 whole entry): T1 sequence (P18507 whole entry)
T2 sequence (P28472 whole entry): T1 sequence (P28472 whole entry)
T2 sequence (P31644 whole entry): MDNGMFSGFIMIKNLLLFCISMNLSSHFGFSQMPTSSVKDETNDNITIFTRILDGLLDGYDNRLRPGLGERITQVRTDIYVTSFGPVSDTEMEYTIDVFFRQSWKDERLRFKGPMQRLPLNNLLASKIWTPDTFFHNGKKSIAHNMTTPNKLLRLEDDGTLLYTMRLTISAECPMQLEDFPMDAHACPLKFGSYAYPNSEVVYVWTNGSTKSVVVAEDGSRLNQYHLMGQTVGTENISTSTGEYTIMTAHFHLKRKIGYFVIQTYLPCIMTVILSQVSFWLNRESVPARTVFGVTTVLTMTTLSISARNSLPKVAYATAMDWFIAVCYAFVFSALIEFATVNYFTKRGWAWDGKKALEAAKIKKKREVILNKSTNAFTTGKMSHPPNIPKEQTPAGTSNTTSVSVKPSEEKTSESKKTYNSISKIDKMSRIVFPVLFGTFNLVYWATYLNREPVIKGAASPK
The assay is described as follows: In vitro binding affinity for human GABA-A receptor alpha-5-beta-3-gamma-2 subunits expressed in L(tk-) cell membranes. The essentials: as §1

Assay [6] concerns the target T3, GABA-A receptor; alpha-2/beta-3/gamma-2 (Homo sapiens, UniProt P18507+P28472+P47869).
T3 sequence (P18507 whole entry): T1 sequence (P18507 whole entry)
T3 sequence (P28472 whole entry): T1 sequence (P28472 whole entry)
T3 sequence (P47869 whole entry): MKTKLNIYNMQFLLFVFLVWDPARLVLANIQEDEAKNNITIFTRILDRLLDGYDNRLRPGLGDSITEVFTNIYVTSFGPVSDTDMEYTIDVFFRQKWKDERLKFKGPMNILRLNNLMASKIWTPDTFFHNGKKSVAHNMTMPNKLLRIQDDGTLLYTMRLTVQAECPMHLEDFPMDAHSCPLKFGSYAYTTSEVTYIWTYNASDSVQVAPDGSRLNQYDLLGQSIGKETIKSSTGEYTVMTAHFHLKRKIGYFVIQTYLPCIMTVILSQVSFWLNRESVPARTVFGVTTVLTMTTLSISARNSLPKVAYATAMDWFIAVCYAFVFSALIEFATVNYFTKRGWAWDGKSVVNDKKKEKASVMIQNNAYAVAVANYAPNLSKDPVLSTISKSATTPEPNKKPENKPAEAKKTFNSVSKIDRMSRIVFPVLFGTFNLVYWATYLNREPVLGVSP
The assay is described as follows: In vitro binding affinity for human GABA-A receptor alpha-2-beta-3-gamma-2 subunits expressed in L(tk-) cell membranes. The method, boiled down: as §1

GABA A receptor alpha-4/beta-3/gamma-2, sequence (P48169 whole entry, one chain of several): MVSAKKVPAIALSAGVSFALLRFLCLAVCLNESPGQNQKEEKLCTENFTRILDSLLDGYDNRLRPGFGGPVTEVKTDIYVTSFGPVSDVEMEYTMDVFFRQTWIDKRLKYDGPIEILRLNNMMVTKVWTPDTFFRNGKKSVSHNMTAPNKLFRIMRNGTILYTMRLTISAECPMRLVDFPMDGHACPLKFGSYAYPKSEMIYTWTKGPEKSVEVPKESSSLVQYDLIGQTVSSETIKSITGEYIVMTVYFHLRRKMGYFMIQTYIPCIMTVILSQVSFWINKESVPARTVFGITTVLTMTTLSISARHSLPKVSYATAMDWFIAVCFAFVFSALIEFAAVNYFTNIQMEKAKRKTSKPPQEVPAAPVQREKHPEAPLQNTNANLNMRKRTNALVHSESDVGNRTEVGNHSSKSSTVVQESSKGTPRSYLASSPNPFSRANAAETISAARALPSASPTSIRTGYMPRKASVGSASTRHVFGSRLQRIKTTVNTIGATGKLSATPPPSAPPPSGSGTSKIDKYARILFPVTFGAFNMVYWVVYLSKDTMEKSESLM
GABA-A receptor; alpha-6/beta-3/gamma-2, sequence (Q16445 whole entry, one chain of several): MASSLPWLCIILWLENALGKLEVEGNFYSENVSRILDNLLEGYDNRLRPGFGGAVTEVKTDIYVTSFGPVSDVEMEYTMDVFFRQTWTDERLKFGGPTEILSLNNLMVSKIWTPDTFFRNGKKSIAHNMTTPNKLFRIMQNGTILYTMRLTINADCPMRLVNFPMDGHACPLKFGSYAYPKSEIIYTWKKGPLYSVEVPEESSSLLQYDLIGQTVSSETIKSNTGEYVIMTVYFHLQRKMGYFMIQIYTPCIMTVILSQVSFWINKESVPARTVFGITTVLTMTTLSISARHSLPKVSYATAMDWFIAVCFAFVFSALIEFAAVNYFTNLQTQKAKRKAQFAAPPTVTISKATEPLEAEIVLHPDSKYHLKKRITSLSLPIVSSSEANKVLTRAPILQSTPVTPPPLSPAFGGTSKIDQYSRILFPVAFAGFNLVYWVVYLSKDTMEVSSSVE

On to `C#Cc1ccc2c(c1)C(=O)N(C)Cc1c(C(=O)OCC)ncn1-2`, for which the Ki (usually a dissociation constant, usually derived from enzyme kinetics or from competition with a known ligand) in assay [1] is 53 nM; in assay [2] it was 25.8 nM.
With `CN1Cc2c(C(=O)OC(C)(C)C)ncn2-c2ccc(C#C[Si](C)(C)C)cc2C1=O`, the Ki was determined as 7.8 nM in assay [1] and 255 nM in assay [2].
Consider `C#Cc1ccc2c(c1)C(=O)N(C)Cc1c(C(=O)OCCCOC(=O)c3ncn4c3CN(C)C(=O)c3cc(C#C)ccc3-4)ncn1-2`, for which the Ki in assay [3] was greater than 1000 nM; in assay [4], greater than 2000 nM; in assay [1] it was 1550 nM; in assay [5], 15 nM; in assay [6] it was greater than 1000 nM; in assay [2] it was 858 nM.
`CCOC(=O)c1ncn2c1[C@@H]1CCCN1C(=O)c1cc(OC)ccc1-2` gave a Ki in assay [2] of 24.5 nM.
`C#Cc1ccc2c(c1)C(=O)N(C)Cc1c(C(=O)OC(C)(C)C)ncn1-2`: affinity in assay [2] was put at a Ki of 18.7 nM.
Still for that read-out and setting: then `CCOC(=O)c1ncn2c1CN(C)C(=O)c1cc(C#C[Si](C)(C)C)ccc1-2`, with 198 nM.
With `CCOC(=O)c1ncn2c1CN(C)C(=O)c1cc(N=[N+]=[N-])ccc1-2` [Ro-154513], the Ki in assay [3] amounted to 33 nM; in assay [2], 25 nM.
